Assay results gathered from unrelated publications.
Compare with care: the assays were run in different laboratories.
Cell line: A549
Effect on: cell growth or viability

| Structure (SMILES) | method | concentration | time | endpoint | result |
| --- | --- | --- | --- | --- | --- |
| O=C(CN1C(=O)/C(=C/c2cccc(Cl)c2)SC1=S)Nc1ccccc1 | MTT | 10 µM |  | inhibition | 25.9% |
| CC(C)=CCC[C@](C)(O)[C@H]1CC[C@]2(C)[C@@H]1[C@H](O)C[C@@H]1[C@@]3(C)CC[C@H](O[C@@H]4O[C@H](CO)[C@@H](O)[C@H](O)[C@H]4O[C@@H]4O[C@H](CO)[C@@H](O)[C@H](O)[C@H]4O)C(C)(C)[C@@H]3CC[C@]12C | MTT |  | 72 h | IC80 | > 100 µM |
| COc1ccc2c(c1)C(=NNc1nc(-c3ccc(OC)c(OC)c3)nc3ccccc13)C(=O)N2 |  | 30 µM |  | inhibition | 17% |
| O=C(CN1C(=O)/C(=C/c2ccccn2)SC1=S)Nc1ccccc1 | MTT | 10 µM |  | inhibition | 32.6% |
| CN1C[C@H](C(=O)N[C@]2(C)O[C@@]3(O)[C@@H]4CCCN4C(=O)[C@H](Cc4ccccc4)N3C2=O)C[C@@H]2c3cccc4[nH]cc(c34)C[C@H]21 | MTT |  | 72 h | EC50 | 43 µM |
| CCN(CC)CCNC(=O)c1c(C)[nH]c(/C=C2\C(=O)Nc3ccc(F)cc32)c1C |  | 30 µM |  | inhibition | 85.7% |
| COc1cccc(NC(=O)CN2C(=O)/C(=C/C3CC3)SC2=S)c1 | MTT | 10 µM |  | inhibition | 17.2% |
| COc1ccccc1OCCNCC(O)COc1cccc2[nH]c3ccccc3c12 (stereo not shown) | CCK-8 | 100 µM | 72 h | viability | < 50% |
| O=C(CN1C(=O)/C(=C/C2CC2)SC1=S)Nc1ccccc1 | MTT | 10 µM |  | inhibition | 28.9% |
| Cn1c(=O)c(NN=C2C(=O)Nc3ccc(F)cc32)nc2ccccc21 |  | 30 µM |  | inhibition | 53.2% |
| O=C(/C=C/c1ccc2c(ccn2S(=O)(=O)c2ccccc2)c1)NO | SRB |  | 48 h | GI50 | 1 µM |
| CCn1cc(C(=O)O)c(=O)c2cc(F)c(N3CCNCC3)cc21 | SRB |  | 48 h | GI50 | > 80 µg/mL |
| O=C(CN1C(=O)/C(=C/c2ccc(F)cc2)SC1=S)Nc1ccccc1 | MTT | 10 µM |  | inhibition | 27.6% |
| O=C1Nc2ccccc2C1=NNc1nnc(Cc2ccccc2)c2ccccc12 |  | 30 µM |  | inhibition | 81.1% |
| COc1ccc(CCNCC(O)COc2cccc(C)c2)cc1OC (stereo not shown) | CCK-8 | 100 µM | 72 h | viability | < 50% |
| O=C(CN1C(=O)/C(=C/c2ccco2)SC1=S)Nc1ccccc1 | MTT | 10 µM |  | inhibition | 39.5% |
| CS(=O)(=O)CCNCc1ccc(-c2ccc3ncnc(Nc4ccc(OCc5cccc(F)c5)c(Cl)c4)c3c2)o1 | MTT |  | 72 h | EC50 | 67 µM |
| C[C@]12CC[C@@H]3c4ccc(O)cc4CC[C@H]3[C@@H]1CC[C@@H]2O | ATP luminescence |  | 72 h | EC90 | 56.1 µM |
| COC(C)(C)CCC[C@](C)(O)[C@H]1CC[C@]2(C)[C@@H]1[C@H](O)C[C@@H]1[C@@]3(C)CC[C@H](O)C(C)(C)[C@@H]3CC[C@]12C | MTT |  | 72 h | IC20 | 0.66 µM |
